One series relates to Mus musculus. Nature of the series: Toxicity in mouse ascites sarcoma 180 cells allografted ddN mouse at 3 mg/kg/day for 5 days administered 24 hrs after tumor inoculation measured 7th day after tumor inoculation. It is filed as organism-based. The conditions noted are these: in vivo.
As to `O=C1C=CC(=O)C1`, the Activity entry is “Toxic”.

The next series relates to Sarcoma-180. The series is described as follows: Antitumor activity against mouse ascites Sarcoma 180 cells allografted in ddN mouse assessed as percentage of total packed cell volume ratio at 10 mg/kg/day for 5 days administered 24 hrs after tumor inoculation measured 7th day after tumor inoculation. It counts as functional.
Conditions: not given
The essentials: (§1)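 Compound given by injection once daily for 5 days, beginning 24 h after S-180 tumor inoculation. Antitumor activity was scored from the total packed cell volume ratio (TPCV %) on day 7 after inoculation.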
Take `COc1ccc(C=C2C(=O)C=CC2=O)cc1`: the Activity amounted to 0%.

For the compound `COc1ccc(C=C2C(=O)C=CC2=O)cc1O`, the Activity amounted to 0%.

Turning to `O=C1C=CC(=O)C1=Cc1ccc(O)cc1`, the Activity was determined as 0%.

With `COc1cc(C=C2C(=O)C=CC2=O)cc(OC)c1O`, the Activity is 0%.

As for `COc1ccc(C=C2C(=O)C=CC2=O)cc1OC`, the Activity turned out to be 0%.

As for `COc1cc(C=C2C(=O)C=CC2=O)cc(OC)c1OC`, the Activity was determined as 0%.

As to `COc1cc(C=C2C(=O)C=CC2=O)ccc1OCc1ccccc1`, the Activity is 11%.

For `COc1cc(C=C2C(=O)C=CC2=O)cc(OC)c1OCc1ccccc1`, the Activity is recorded as 11%.

For `O=C1C=CC(=O)C1=C/C=C/c1ccccc1`, the Activity was determined as 0%.

Another series relates to Sarcoma-180. The series is described as follows: Antitumor activity against mouse ascites Sarcoma 180 cells allografted in ddN mouse assessed as percentage of total packed cell volume ratio at 3 mg/kg/day for 5 days administered 24 hrs after tumor inoculation measured 7th day after tumor inoculation. It counts as functional.
Conditions: not given
The essentials: as §1
For `COc1cc(C=C2C(=O)C=CC2=O)ccc1O`, the Activity worked out at 0%.

A further series concerns Sarcoma-180. Nature of the series: Antitumor activity against mouse ascites Sarcoma 180 cells allografted in ddN mouse assessed as percentage of total packed cell volume ratio at 100 mg/kg/day for 5 days administered 24 hrs after tumor inoculation measured 7th day after tumor inoculation. It counts as functional.
Conditions: not given
The essentials: as §1
For the compound `COc1cc(C=C2C(=O)c3ccccc3C2=O)ccc1O`, the Activity was 0%.

Regarding `COc1cc(C=C2C(=O)c3ccccc3C2=O)cc(OC)c1OC`, the Activity was found to be 41%.

As to `COc1ccc(C=C2C(=O)c3ccccc3C2=O)cc1O`, the Activity is listed as 41%.

With `COc1cc(/C=C2\CCC/C(=C\c3cc(OC)c(O)c(OC)c3)C2=O)cc(OC)c1O`, the Activity is listed as 66%.

Consider `COc1cc(/C=C2\CCC(C)/C(=C\c3cc(OC)c(OC)c(OC)c3)C2=O)cc(OC)c1OC` (stereo not given), for which the Activity came to 66%.

For `COc1cc(/C=C2\CC(C)C/C(=C\c3ccc(O)c(OC)c3)C2=O)ccc1O` (stereo not given), the Activity is recorded as 66%.

Turning to `COc1ccc(C=C2C(=O)c3ccccc3C2=O)cc1`, the Activity is on record as 66%.

With `COc1cc(/C=C2\CC/C(=C\c3ccc(O)c(OC)c3)C2=O)ccc1O`, the Activity came to 66%.

Regarding `O=C1CC(=O)c2ccccc21`, the Activity is listed as 11%.

With `O=C1C(=Cc2ccc(O)cc2)C(=O)c2ccccc21`, the Activity was 66%.

For `COc1cc(C=C2C(=O)c3ccccc3C2=O)cc(OC)c1O`, the Activity worked out at 11%.

`COc1ccc(C=C2C(=O)c3ccccc3C2=O)cc1OC`: the Activity stood at 41%.

With `COc1cc(C=C2C(=O)c3ccccc3C2=O)ccc1OCc1ccccc1`, the Activity is reported as 66%.

With `COc1cc(C=C2C(=O)c3ccccc3C2=O)cc(OC)c1OCc1ccccc1`, the Activity is reported as 66%.

On to `O=C1C(=C/C=C/c2ccccc2)C(=O)c2ccccc21`, for which the Activity is recorded as 66%.

For the compound `COc1cc(/C=C/C=C2C(=O)c3ccccc3C2=O)ccc1O`, the Activity is 66%.

Turning to `COc1cc(/C=C2\CC/C(=C\c3ccc(OCc4ccccc4)c(OC)c3)C2=O)ccc1OCc1ccccc1`, the Activity was determined as 66%.

For `COc1cc(/C=C2\CC/C(=C\c3cc(OC)c(OCc4ccccc4)c(OC)c3)C2=O)cc(OC)c1OCc1ccccc1`, the Activity is 66%.

With `COc1cc(/C=C2\CCC/C(=C\c3ccc(OCc4ccccc4)c(OC)c3)C2=O)ccc1OCc1ccccc1`, the Activity is on record as 66%.

In the case of `COc1cc(/C=C2\CCC/C(=C\c3cc(OC)c(OCc4ccccc4)c(OC)c3)C2=O)cc(OC)c1OCc1ccccc1`, the Activity turned out to be 66%.

Take `COc1cc(/C=C2\CCC(C)/C(=C\c3ccc(O)c(OC)c3)C2=O)ccc1O` (stereo not given): the Activity stood at 66%.

On to `COc1cc(/C=C2\CCC(C)/C(=C\c3ccc(OCc4ccccc4)c(OC)c3)C2=O)ccc1OCc1ccccc1` (stereo not given), for which the Activity was determined as 66%.

As to `COc1cc(/C=C2\CCC(C)/C(=C\c3cc(OC)c(O)c(OC)c3)C2=O)cc(OC)c1O` (stereo not given), the Activity was found to be 66%.

On to `COc1cc(/C=C2\CCC(C)/C(=C\c3cc(OC)c(OCc4ccccc4)c(OC)c3)C2=O)cc(OC)c1OCc1ccccc1` (stereo not given), for which the Activity stood at 66%.

On to `COc1cc(/C=C2\CC(C)C/C(=C\c3ccc(OCc4ccccc4)c(OC)c3)C2=O)ccc1OCc1ccccc1` (stereo not given), for which the Activity is recorded as 66%.

On to `COc1cc(/C=C2\CC(C)C/C(=C\c3cc(OC)c(O)c(OC)c3)C2=O)cc(OC)c1O` (stereo not given), for which the Activity is recorded as 66%.

As to `COc1cc(/C=C2\CC(C)C/C(=C\c3cc(OC)c(OCc4ccccc4)c(OC)c3)C2=O)cc(OC)c1OCc1ccccc1` (stereo not given), the Activity is 66%.

Consider `COc1cc(/C=C2\CC/C(=C\c3cc(OC)c(O)c(OC)c3)C2=O)cc(OC)c1O`, for which the Activity worked out at 66%.

In the case of `COc1cc(/C=C2\CCC/C(=C\c3ccc(O)c(OC)c3)C2=O)ccc1O` [CYCLOVALONE], the Activity was determined as 66%.
